# Test results taken from ChEMBL document CHEMBL3244125, “In vivo inhibitors of Escherichia coli phenylalanyl-tRNA synthetase” (J Med Chem, 1979).
# The source made the active and inactive calls. The rule behind the calls is not given here.
# Assays:
# [1] = Inhibition of rel+ Escherichia coli B Phe-tRNA synthetase using L-[3H]-phenylalanine as substrate by scintillation counting analysis
# [2] = Inhibition of Phe-tRNA synthetase in rel+ Escherichia coli B assessed as growth inhibition
# Method in brief: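 E. coli B/r in exponential growth (A600 ≈ 0.3) in basal salts medium (0.2% glucose, phosphate, MgSO4, (NH4)2SO4) was diluted into medium with a range of inhibitor levels. It was incubated at 37 °C for about three generations, until controls reached A600 0.4–0.45. Growth was read at 600 nm as % of control turbidity, and IC50 was taken from % inhibition versus concentration plots.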
# [3] = test system: Escherichia coli B; assay: Ratio of IC50 for inhibition of Phe-tRNA synthetase in rel+ Escherichia coli B assessed as growth inhibition to Ki for inhibition of rel+ Escherichia coli B Phe-tRNA synthetase using L-[3H]-phenylalanine as substrate
# [4] = test system: Escherichia coli B; assay: Inhibition of Phe-tRNA synthetase in rel+ Escherichia coli B assessed as growth inhibition at IC50 in presence of 2.5 mM L-Phe
# Method in brief: (§1)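 Reversal assay in E. coli B/r. Exponential culture (A600 ≈ 0.3) in basal salts glucose minimal medium was diluted into medium holding the specified amino acid plus inhibitor, at 37 °C. Controls had no inhibitor. Growth was read turbidimetrically at 600 nm after about three generations, as % inhibition relative to control.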
# [5] = biological target: Isoleucine--tRNA ligase (Escherichia coli K-12) (UniProt P00956); assay: Inhibition of Ile-tRNA synthetase in rel+ Escherichia coli B assessed as tRNA-Ile level at 9.2 uM at 37 degC after 30 mins in absence of casamino acid supplement in tris-glucose minimal media (reference value: 40%)
# Sequence of Isoleucine--tRNA ligase (Escherichia coli K-12) (P00956 whole entry): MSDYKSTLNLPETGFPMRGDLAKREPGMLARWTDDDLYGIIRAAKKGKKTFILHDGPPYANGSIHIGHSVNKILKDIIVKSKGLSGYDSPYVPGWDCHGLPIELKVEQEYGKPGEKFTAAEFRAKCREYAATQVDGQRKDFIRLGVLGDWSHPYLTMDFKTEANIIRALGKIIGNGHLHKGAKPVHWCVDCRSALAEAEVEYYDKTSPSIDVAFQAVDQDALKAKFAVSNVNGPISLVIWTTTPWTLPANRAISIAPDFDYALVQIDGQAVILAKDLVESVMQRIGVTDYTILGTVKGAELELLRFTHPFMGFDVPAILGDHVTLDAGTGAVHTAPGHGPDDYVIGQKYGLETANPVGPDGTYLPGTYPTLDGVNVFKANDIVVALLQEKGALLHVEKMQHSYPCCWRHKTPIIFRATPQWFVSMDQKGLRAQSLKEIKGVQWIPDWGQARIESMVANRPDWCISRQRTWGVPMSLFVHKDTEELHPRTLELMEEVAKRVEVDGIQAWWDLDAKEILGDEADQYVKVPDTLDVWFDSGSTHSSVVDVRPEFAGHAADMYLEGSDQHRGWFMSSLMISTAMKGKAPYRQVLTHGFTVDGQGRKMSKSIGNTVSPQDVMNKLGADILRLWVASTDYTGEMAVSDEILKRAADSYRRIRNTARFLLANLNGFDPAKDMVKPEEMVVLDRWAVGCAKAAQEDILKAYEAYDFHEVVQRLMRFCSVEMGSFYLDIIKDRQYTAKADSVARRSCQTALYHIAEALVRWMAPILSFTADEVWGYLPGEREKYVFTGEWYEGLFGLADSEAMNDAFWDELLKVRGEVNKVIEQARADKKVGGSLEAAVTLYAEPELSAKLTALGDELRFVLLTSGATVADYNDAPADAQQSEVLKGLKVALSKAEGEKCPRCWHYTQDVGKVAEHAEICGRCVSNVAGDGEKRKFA
# [6] = test system: Escherichia coli B; assay: Inhibition of Phe-tRNA synthetase in rel+ Escherichia coli B assessed as tRNA-Phe level at 230 uM at 37 degC after 30 mins in presence of casamino acid supplement in tris-glucose minimal media (reference value: 90%)
# [7] = test system: Escherichia coli B; assay: Inhibition of Val-tRNA synthetase in rel+ Escherichia coli B assessed as tRNA-val level at 230 uM at 37 degC after 30 mins in presence of casamino acid supplement in tris-glucose minimal media (reference value: 100%)
# [8] = biological target: Isoleucine--tRNA ligase (Escherichia coli K-12) (UniProt P00956); assay: Inhibition of Ile-tRNA synthetase in rel+ Escherichia coli B assessed as tRNA-Ile level at 230 uM at 37 degC after 30 mins in presence of casamino acid supplement in tris-glucose minimal media (reference value: 50%)
# [9] = test system: Escherichia coli; assay: Inhibition of Phe-tRNA synthetase in Escherichia coli NP29 assessed as formation of [32P]ppGpp at 230 uM at 30 degC measured every 1 min by scintillation counting analysis
# Method in brief: (§2)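 Exponential cultures in Tris-glucose minimal medium were labeled with carrier-free [32P]phosphate at least 30 min before inhibitor. Four to five 25 µL aliquots were taken at about 1-min intervals into ice-cold 2 M formic acid and held 30 min at 0 °C. Extracts were run on PEI-cellulose TLC in 1.5 M KH2PO4 pH 3.4. ppGpp spots were located by autoradiography and counted. Initial rate was taken as the linear increase over time.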
# [10] = test system: Escherichia coli B; assay: Inhibition of Phe-tRNA synthetase in rel+ Escherichia coli B assessed as formation of [32P]ppGpp at 4.6 uM at 37 degC measured every 1 min by scintillation counting analysis in absence of casamino acid supplement in tris-glucose minimal media; method in brief: as §2
# [11] = test system: Escherichia coli B; assay: Inhibition of Phe-tRNA synthetase in rel+ Escherichia coli B assessed as formation of [32P]ppGpp at 9.2 uM at 37 degC measured every 1 min by scintillation counting analysis in absence of casamino acid supplement in tris-glucose minimal media; method in brief: as §2
# [12] = test system: Escherichia coli B; assay: Inhibition of Phe-tRNA synthetase in rel+ Escherichia coli B assessed as formation of [32P]ppGpp at 23 uM at 37 degC measured every 1 min by scintillation counting analysis in absence of casamino acid supplement in tris-glucose minimal media; method in brief: as §2
# [13] = test system: Escherichia coli B; assay: Inhibition of Phe-tRNA synthetase in rel+ Escherichia coli B assessed as formation of [32P]ppGpp at 230 uM at 37 degC measured every 1 min by scintillation counting analysis in absence of casamino acid supplement in tris-glucose minimal media; method in brief: as §2
# [14] = test system: Escherichia coli B; assay: Inhibition of Phe-tRNA synthetase in rel+ Escherichia coli B assessed as formation of [32P]ppGpp at 230 uM at 37 degC measured every 1 min by scintillation counting analysis in presence of casamino acid supplement in tris-glucose minimal media; method in brief: as §2
# [15] = test system: Escherichia coli B; assay: Inhibition of Phe-tRNA synthetase in rel+ Escherichia coli B assessed as formation of [32P]ppGpp at 92 uM measured every 1 min by scintillation counting analysis; method in brief: as §2
# [16] = test system: Escherichia coli B; assay: Inhibition of Phe-tRNA synthetase in rel+ Escherichia coli B assessed as growth inhibition at 92 uM
# Method in brief: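 E. coli B/r in log phase at 37 °C, with inhibitor added at a set time. Cell density was followed turbidimetrically at 600 nm alongside ppGpp and RNA synthesis measurements.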
# [17] = test system: Escherichia coli B; assay: Inhibition of Phe-tRNA synthetase in rel+ Escherichia coli B assessed as [3H]-RNA synthesis at 92 uM after 5 mins by scintillation counting analysis in presence of [5-3H]-Uracil
# Method in brief: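 E. coli B/r in exponential growth was labeled with [5-3H]uracil (75 Ci/mol). At intervals, 25 µL culture was put into 1 mL ice-cold trichloroacetic acid for 5 min at 0 °C. Samples were filtered on glass-fibre filters, washed with cold TCA then 95% ethanol, and counted by scintillation.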
# [18] = Inhibition of Phe-tRNA synthetase in rel+ Escherichia coli B assessed as reduction of tRNA-Phe level after 30 mins
# [19] = test system: Escherichia coli B; assay: Inhibition of Phe-tRNA synthetase in rel+ Escherichia coli B assessed as half maximal rate of [32P]ppGpp formation at 70 uM measured every 1 min by scintillation counting analysis; method in brief: as §2
# [20] = test system: Escherichia coli B; assay: Inhibition of Phe-tRNA synthetase in rel+ Escherichia coli B assessed as growth inhibition at IC50 in presence of Ser; method in brief: as §1
# [21] = test system: Escherichia coli B; assay: Inhibition of Phe-tRNA synthetase in rel+ Escherichia coli B assessed as growth inhibition at IC50 in presence of Tyr; method in brief: as §1
# [22] = test system: Escherichia coli B; assay: Inhibition of Phe-tRNA synthetase in rel+ Escherichia coli B assessed as growth inhibition at IC50 in presence of Ile; method in brief: as §1
# [23] = test system: Escherichia coli B; assay: Inhibition of Phe-tRNA synthetase in rel+ Escherichia coli B assessed as growth inhibition at IC50 in presence of Pro; method in brief: as §1
# [24] = test system: Escherichia coli B; assay: Inhibition of Phe-tRNA synthetase in rel+ Escherichia coli B assessed as growth inhibition at IC50 in presence of Val; method in brief: as §1
# [25] = test system: Escherichia coli; assay: Inhibition of Phe-tRNA synthetase in Escherichia coli NP29 assessed as tRNA-Phe level at 230 uM at 30 degC after 30 mins (reference value: 70%)
# Method in brief: (§3)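 Temperature-sensitive Val-tRNA synthetase strain NP29, grown at 30 °C in Tris-glucose minimal medium with 0.2% casamino acids. Inhibitor was added during log growth and the control was kept at 30 °C. After 30 min, cells were quenched with ice and NaN3 and disrupted. Aminoacyl-tRNA was measured by periodate oxidation (1 mM) or Tris-HCl pH 8.0 stripping, with purified synthetases.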
# [26] = test system: Escherichia coli; assay: Inhibition of Val-tRNA synthetase in Escherichia coli NP29 assessed as tRNA-val level at 230 uM at 30 degC after 30 mins (reference value: 30%); method in brief: as §3
# [27] = biological target: Isoleucine--tRNA ligase (Escherichia coli K-12) (UniProt P00956); assay: Inhibition of Ile-tRNA synthetase in Escherichia coli NP29 assessed as tRNA-Ile level at 230 uM at 30 degC after 30 mins (reference value: 40%); method in brief: as §3
# [28] = test system: Escherichia coli B; assay: Inhibition of rel+ Phe-tRNA synthetase in Escherichia coli B assessed as tRNA-Phe level at 4.6 uM at 37 degC after 30 mins in absence of casamino acid supplement in tris-glucose minimal media (reference value: 60%)
# [29] = biological target: Isoleucine--tRNA ligase (Escherichia coli K-12) (UniProt P00956); assay: Inhibition of Ile-tRNA synthetase in rel+ Escherichia coli B assessed as tRNA-Ile level at 4.6 uM at 37 degC after 30 mins in absence of casamino acid supplement in tris-glucose minimal media (reference value: 40%)
# [30] = test system: Escherichia coli B; assay: Inhibition of Phe-tRNA synthetase in rel+ Escherichia coli B assessed as tRNA-Phe level at 23 uM at 37 degC after 30 mins in absence of casamino acid supplement in tris-glucose minimal media (reference value: 60%)
# [31] = biological target: Isoleucine--tRNA ligase (Escherichia coli K-12) (UniProt P00956); assay: Inhibition of Ile-tRNA synthetase in rel+ Escherichia coli B assessed as tRNA-Ile level at 23 uM at 37 degC after 30 mins in absence of casamino acid supplement in tris-glucose minimal media (reference value: 40%)
# [32] = test system: Escherichia coli B; assay: Inhibition of Phe-tRNA synthetase in rel+ Escherichia coli B assessed as tRNA-Phe level at 230 uM at 37 degC after 30 mins in absence of casamino acid supplement in tris-glucose minimal media (reference value: 60%)
# [33] = test system: Escherichia coli B; assay: Inhibition of Val-tRNA synthetase in rel+ Escherichia coli B assessed as tRNA-val level at 230 uM at 37 degC after 30 mins in absence of casamino acid supplement in tris-glucose minimal media
# [34] = biological target: Isoleucine--tRNA ligase (Escherichia coli K-12) (UniProt P00956); assay: Inhibition of Ile-tRNA synthetase in rel+ Escherichia coli B assessed as tRNA-Ile level at 230 uM at 37 degC after 30 mins in absence of casamino acid supplement in tris-glucose minimal media (reference value: 40%)
# [35] = test system: Escherichia coli B; assay: Inhibition of Phe-tRNA synthetase in rel+ Escherichia coli B assessed as tRNA-Phe level at 9.2 uM at 37 degC after 30 mins in absence of casamino acid supplement in tris-glucose minimal media (reference value: 60%)
smiles,measurement,setting,value
OC[C@@H](Cc1ccccc1)NCc1ccccc1,Ki,[1],0.77 µM
same,IC50,[2],82 µM
same,Ratio,[3],106
same,inhibition,[4],inactive
c1ccc(CCNCc2ccccc2)cc1,Ki,[1],0.67 µM
same,IC50,[2],77 µM
same,Ratio,[3],115
same,inhibition,[4],inactive
NCCc1ccccc1 [PHENETHYLAMINE],Ki,[1],93 µM
same,IC50,[2],10900 µM
same,Ratio,[3],117
C[C@H](Cc1ccccc1)NCc1ccccc1 [N-BENZYLAMPHETAMINE],inhibition,[5],40%
same,inhibition,[6],15%
same,inhibition,[7],100%
same,inhibition,[8],55%
same,inhibition,[9],Active
same,inhibition,[10],Active
same,inhibition,[11],Active
same,inhibition,[12],Active
same,inhibition,[13],Active
same,inhibition,[14],Active
same,inhibition,[15],Active
same,inhibition,[16],Active
same,inhibition,[17],Active
same,IC50,[18],13 µM
same,inhibition,[19],Active
same,inhibition,[20],Active
same,inhibition,[21],Active
same,inhibition,[22],Active
same,inhibition,[23],Active
same,Ki,[1],0.14 µM
same,IC50,[2],15 µM
same,Ratio,[3],107
same,inhibition,[4],inactive
same,inhibition,[24],Active
same,inhibition,[25],5%
same,inhibition,[26],95%
same,inhibition,[27],45%
same,inhibition,[28],45%
same,inhibition,[29],40%
same,inhibition,[30],20%
same,inhibition,[31],45%
same,inhibition,[32],10%
same,inhibition,[33],100%
same,inhibition,[34],45%
same,inhibition,[35],35%
C[C@@H](Cc1ccccc1)NCc1ccccc1,Ki,[1],5.6 µM
same,IC50,[2],590 µM
same,Ratio,[3],105
same,inhibition,[4],inactive
